{"data": "Measurements of several laboratories", "FLT3 R834Q": "Receptor-type tyrosine-protein kinase FLT3 (FLT3, Homo sapiens, UniProt P36888, R834Q)", "FLT3": "Receptor-type tyrosine-protein kinase FLT3 (FLT3, Homo sapiens, UniProt P36888)", "FLT3 K663Q": "Receptor-type tyrosine-protein kinase FLT3 (FLT3, Homo sapiens, UniProt P36888, K663Q)", "FLT3 autoinhibited": "Receptor-type tyrosine-protein kinase FLT3, autoinhibited (FLT3, Homo sapiens, UniProt P36888)", "FLT3 D835V": "Receptor-type tyrosine-protein kinase FLT3 (FLT3, Homo sapiens, UniProt P36888, D835V)", "FLT3 D835Y": "Receptor-type tyrosine-protein kinase FLT3 (FLT3, Homo sapiens, UniProt P36888, D835Y)", "FLT3 N841I": "Receptor-type tyrosine-protein kinase FLT3 (FLT3, Homo sapiens, UniProt P36888, N841I)", "note": "Compare with care: the assays were run in different laboratories."}
{"SMILES": "COc1cnc(Nc2cccc(S(N)(=O)=O)c2)nc1N1CCN(c2ccccc2)CC1", "target": "FLT3 R834Q", "assay": "binding, competition with immobilised ligand", "conditions": "1 µM", "remaining binding [%]": 54}
{"SMILES": "COc1ncc2cc3ccccc3nc2c1C#N", "target": "FLT3 R834Q", "assay": "cell-free assay, competition with immobilised ligand", "conditions": "5 µM", "remaining binding [%]": 92}
{"SMILES": "c1ccc(N2CCN(Cc3nc4ccccc4[nH]3)CC2)nc1", "target": "FLT3", "assay": "binding, competition with immobilised ligand", "conditions": "1 µM", "remaining binding [%]": 100}
{"SMILES": "CN(c1nccc(-c2cnn3ncccc23)n1)C1CC1", "target": "FLT3 K663Q", "assay": "binding", "conditions": "1 µM", "remaining binding [%]": 83}
{"SMILES": "CN1CCN(c2ccc(Nc3nccc(-c4ccccc4)n3)cc2C(F)(F)F)CC1", "target": "FLT3 R834Q", "assay": "binding", "conditions": "10 µM", "remaining binding [%]": 15}
{"SMILES": "Cc1cnc(Nc2ccc(C(=O)N3CCC(N4CCCC4)CC3)cc2)nc1-c1cc2ccccc2s1", "target": "Receptor-type tyrosine-protein kinase FLT3 (FLT3, Homo sapiens, UniProt P36888, F691L/ITD)", "assay": "binding, competition with immobilised ligand", "conditions": "1 µM", "remaining binding [%]": 18}
{"SMILES": "CCC(=N\\O)/C(C)=C/c1ccc(F)cc1", "target": "FLT3 autoinhibited", "assay": "cell-free assay, competition with immobilised ligand", "conditions": "1 µM", "remaining binding [%]": 86}
{"SMILES": "Nc1ncc2c(n1)-c1c([nH]c3ccc(C#CC4CC4)cc13)CCCC2", "target": "FLT3 D835V", "assay": "binding, competition with immobilised ligand", "conditions": "1 µM", "remaining binding [%]": 92}
{"SMILES": "CCCCN(CCCC)C(=O)CN1C[C@@H](c2cc(OC)c3c(c2)OCO3)[C@H](C(=O)O)[C@H]1CC(C)(C)CCC", "target": "FLT3 D835Y", "assay": "cell-free assay, competition with immobilised ligand", "conditions": "1 µM", "remaining binding [%]": 75.2}
{"SMILES": "CCN1CCN(Cc2ccc(C(=O)Nc3ccc(C)c(Oc4ccc5c(c4)CC(=O)N5)c3)cc2C(F)(F)F)CC1", "target": "Receptor-type tyrosine-protein kinase FLT3 (FLT3, Homo sapiens, UniProt P36888, D835H)", "assay": "binding, competition with immobilised ligand", "conditions": "1 µM", "remaining binding [%]": 100}
{"SMILES": "F[C@@H]1CCN(c2nccc(-c3cnn4ncccc34)n2)C1", "target": "FLT3 autoinhibited", "assay": "binding", "conditions": "1 µM", "remaining binding [%]": 100}
{"SMILES": "C[C@@H](c1ccc(-n2cnc3c(N)ncnc32)cc1)N1CCc2nn(C)c(Cc3ccccc3)c2C1=O", "target": "FLT3 autoinhibited", "assay": "binding, competition with immobilised ligand", "conditions": "0.1 µM", "remaining binding [%]": 84}
{"SMILES": "CNC(=O)[C@@H]1CC[C@@H](n2c(-c3ccc4cnccc4c3)nc3ccc(C(=O)NCc4cccc(C(N)=O)c4)cc32)C1", "target": "FLT3", "assay": "binding, competition with immobilised ligand", "conditions": "1 µM", "remaining binding [%]": 100}
{"SMILES": "O=C(c1ccc(Nc2ncc(Cl)c(-c3ccc(Cl)s3)n2)cc1)N1CCC(N2CCCC2)CC1", "target": "FLT3 N841I", "assay": "binding, competition with immobilised ligand", "conditions": "1 µM", "remaining binding [%]": 0.4}
{"SMILES": "c1cncc(-c2cccc(Nc3nccc(NC4CCCCC4)n3)c2)c1", "target": "FLT3 R834Q", "assay": "binding, competition with immobilised ligand", "conditions": "10 µM", "remaining binding [%]": 5.5}
{"SMILES": "O=C(NCCCN1CCOCC1)c1ccc(Nc2nccc(-c3cc4ccccc4s3)n2)cc1", "target": "FLT3 D835Y", "assay": "binding, competition with immobilised ligand", "conditions": "1 µM", "remaining binding [%]": 18}
{"SMILES": "C[C@H]1CCN(c2nccc(-c3cnn4ncccc34)n2)C1", "target": "FLT3 R834Q", "assay": "binding", "conditions": "1 µM", "remaining binding [%]": 71}
{"SMILES": "O=C(NC1CCC1)c1ccc2nc(-c3cccc(NS(=O)(=O)NCCN4CCCCC4)c3)cn2c1", "target": "Receptor-type tyrosine-protein kinase FLT3 (FLT3, Homo sapiens, UniProt P36888, D835V/ITD)", "assay": "cell-free assay, competition with immobilised ligand", "conditions": "10 µM", "remaining binding [%]": 37}
{"SMILES": "CO[C@H]1CC[C@H](CNc2ccc(S(=O)(=O)NC(=O)c3ccc(N4CCN(CC5=C(c6ccc(Cl)cc6)CC(C)(C)CC5)CC4)cc3Oc3cnc4[nH]ccc4c3)cc2[N+](=O)[O-])CC1", "target": "FLT3", "assay": "cell-free assay, competition with immobilised ligand", "conditions": "1 µM", "remaining binding [%]": 100}
{"SMILES": "COc1ccnn2ncc(-c3ccnc(N(C)C)n3)c12", "target": "FLT3 D835Y", "assay": "binding", "conditions": "1 µM", "remaining binding [%]": 97}
{"SMILES": "COCCOc1nc(-c2ccc(Cl)nc2)nc2c1CN(C(=O)c1ncn3ccccc13)CC2", "target": "FLT3 D835V", "assay": "cell-free assay, competition with immobilised ligand", "conditions": "0.1 µM", "remaining binding [%]": 100}
{"SMILES": "C=CC(=O)N1CCC(C(=O)NCC(=O)N2CCN(c3nc(-c4cnc(N)nc4C(F)F)nc(N4CCOCC4)n3)CC2)CC1", "target": "FLT3 K663Q", "assay": "binding, competition with immobilised ligand", "conditions": "1 µM", "remaining binding [%]": 100}
{"SMILES": "CN(C)c1nccc(-c2cnc3ncccn23)n1", "target": "FLT3 autoinhibited", "assay": "binding", "conditions": "1 µM", "remaining binding [%]": 72}
{"SMILES": "O=C(c1ccc(Nc2ncc(Cl)c(-c3cc4ccccc4s3)n2)cc1)N1CCC(N2CCCC2)CC1", "target": "FLT3 K663Q", "assay": "binding, competition with immobilised ligand", "conditions": "1 µM", "remaining binding [%]": 3.4}
{"SMILES": "N[C@@H]1CCN(c2nccc(-c3cnn4ncccc34)n2)C1", "target": "FLT3 D835Y", "assay": "binding", "conditions": "1 µM", "remaining binding [%]": 97}
{"SMILES": "O=C(Nc1cnc(Oc2ccc(F)cc2)nc1)N1CCc2ncccc2[C@@H]1c1ccc(F)cc1", "target": "FLT3 autoinhibited", "assay": "cell-free assay, competition with immobilised ligand", "conditions": "1 µM", "remaining binding [%]": 90}
{"SMILES": "CC1CCCN1c1nccc(-c2cnn3ncccc23)n1 (stereo not drawn)", "target": "FLT3", "assay": "binding", "conditions": "1 µM", "remaining binding [%]": 100}
{"SMILES": "O=C(Nc1c[nH]nc1C(=O)NC1CCNCC1)c1cc(F)cc(F)c1", "target": "FLT3 K663Q", "assay": "binding, competition with immobilised ligand", "conditions": "1 µM", "remaining binding [%]": 96}
{"SMILES": "COc1cnc(Nc2cccc(S(N)(=O)=O)c2)nc1N1CCN(c2ccccc2)C(=O)C1", "target": "FLT3 N841I", "assay": "binding, competition with immobilised ligand", "conditions": "1 µM", "remaining binding [%]": 96}
{"SMILES": "Cc1cnn2ncc(-c3ccnc(N(C)C)n3)c2c1", "target": "FLT3 K663Q", "assay": "binding", "conditions": "1 µM", "remaining binding [%]": 100}
{"SMILES": "O=C(c1ccc(Nc2nccc(-c3cc4ccccc4s3)n2)cc1)N1CCC(N2CCCC2)CC1", "target": "FLT3 D835V", "assay": "binding, competition with immobilised ligand", "conditions": "1 µM", "remaining binding [%]": 3.1}
{"SMILES": "O=C(NCC1CCOCC1)c1n[nH]cc1NC(=O)c1c(F)cccc1F", "target": "FLT3 D835V", "assay": "binding, competition with immobilised ligand", "conditions": "1 µM", "remaining binding [%]": 100}
{"SMILES": "O=C(NCCCC1CCCCC1)c1ccc(CNC(=O)c2cnn(-c3ccccc3)c2C(F)(F)F)cc1", "target": "FLT3 R834Q", "assay": "cell-free assay, competition with immobilised ligand", "conditions": "0.1 µM", "remaining binding [%]": 100}
{"SMILES": "O=C(NCCCN1CCOCC1)c1ccc(Nc2ncc(Cl)c(-c3ccc(Cl)s3)n2)cc1", "target": "FLT3 N841I", "assay": "binding, competition with immobilised ligand", "conditions": "1 µM", "remaining binding [%]": 0.6}
{"SMILES": "CN1CCN(c2ccc(Nc3nccc(-c4cccc([N+](=O)[O-])c4)n3)cc2C(F)(F)F)CC1", "target": "FLT3 R834Q", "assay": "binding", "conditions": "10 µM", "remaining binding [%]": 3.7}
{"SMILES": "CS(=O)(=O)c1cc(C2(NC(=O)c3cncc4c3cnn4-c3ccc(F)cc3)CC2)ccn1", "target": "FLT3 D835V", "assay": "cell-free assay, competition with immobilised ligand", "conditions": "1 µM", "remaining binding [%]": 100}
